Published values gathered from unrelated publications.
Cell line: Vero
Read-out: cell growth or viability

| SMILES | method | time | IC50 |
| --- | --- | --- | --- |
| Nc1ccccc1-c1nc2cnccn2c1N | MTT | 48 h | 78 µM |
| Oc1ncnc2cc(Nc3nc(-c4ccc(Br)cc4)cs3)ccc12 | MTT |  | > 50 µM |
| CN(C)c1ccc(-c2nc3cnccn3c2NC(C)(C)C)cc1 | MTT | 48 h | > 100 µM |
| Nc1nc(N)c(CNCCc2ccc(F)cc2)c(C2CCCCC2)n1 | SRB |  | 22 µM |
| Oc1ccc(-c2csc(Nc3ccc4c(O)ncnc4c3)n2)cc1 | MTT |  | > 50 µM |
| Cc1ccc(C)n1-c1ccc(C(=O)NNC=O)cc1 | MTT | 72 h | 211 µM |
| O=c1[nH]cc(F)c(=O)[nH]1 | MTT | 72 h | 5.19 µM |
| CO[C@H]1/C=C/O[C@@]2(C)Oc3c(C)c(O)c4c(O)c(c(/C=N/N5CCN(C)CC5)c(O)c4c3C2=O)NC(=O)/C(C)=C\C=C\[C@H](C)[C@H](O)[C@@H](C)[C@@H](O)[C@@H](C)[C@H](OC(C)=O)[C@@H]1C | MTT | 48 h | > 1000 µg/mL |
| Nc1ccc(-c2nc3ccccn3c2NC2CCCCC2)cc1 | MTT | 48 h | 90 µM |
| COc1ccc(CCNCc2c(N)nc(N)nc2C2CCCCC2)cc1 | SRB |  | 21 µM |
| NNC(=O)c1ccncc1 | MTT | 72 h | > 450 µM |
| NC1=NN(c2ccccc2)C(=O)C1=NNc1ccc(N=Nc2ccccc2)cc1 |  |  | 44.6 µM |
| O=[N+]([O-])c1ccc(-c2nc3cnccn3c2NC2CCCCC2)cc1 | MTT | 48 h | 64 µM |
| CCc1nc(N)nc(N)c1-c1ccc(Cl)cc1 | SRB |  | 27 µM |
| Nc1ccc(-c2csc(Nc3ccc4c(O)ncnc4c3)n2)cc1 | MTT |  | > 50 µM |
| Nc1nc(N)c(CNCCc2cccc(Cl)c2)c(C2CCCCC2)n1 | SRB |  | 23 µM |
| Cc1ccc(C)n1-c1ccc(-c2nnc(-c3c(Cl)cccc3Cl)[nH]2)cc1 | MTT | 72 h | 229 µM |
| CC(C)(C)Nc1c(-c2ccc(N)cc2)nc2cnccn12 | MTT | 48 h | 76 µM |
| Cc1[nH]c(=O)c(CNC(=O)c2ccc([N+](=O)[O-])o2)c2c1CCCC2 | MTT | 72 h | > 50 µg/mL |
| Nc1ccc(-c2nc3ccccn3c2N)cc1 | MTT | 48 h | 88 µM |
| Nc1nc(N)c(CNCCc2ccc(Cl)cc2Cl)c(C2CCCCC2)n1 | SRB |  | 16 µM |
| Oc1ncnc2cc(Nc3nc(-c4ccc(C(F)(F)F)cc4)cs3)ccc12 | MTT |  | > 50 µM |
| CC(C)(C)Nc1c(-c2ccccc2[N+](=O)[O-])nc2cnccn12 | MTT | 48 h | > 100 µM |
